Test results reported in ChEMBL document CHEMBL1158589, “Benzimidazole and imidazole inhibitors of histone deacetylases: Synthesis and biological activity” (Bioorg Med Chem Lett, 2010).
pEC50, pIC50: −log10 of the molar value.

Assays:
[1] = target: T1, Protein deacetylase HDAC6 (Homo sapiens, UniProt Q9UBN7); assay: Inhibition of human recombinant HDAC6
T1 sequence (Q9UBN7 whole entry): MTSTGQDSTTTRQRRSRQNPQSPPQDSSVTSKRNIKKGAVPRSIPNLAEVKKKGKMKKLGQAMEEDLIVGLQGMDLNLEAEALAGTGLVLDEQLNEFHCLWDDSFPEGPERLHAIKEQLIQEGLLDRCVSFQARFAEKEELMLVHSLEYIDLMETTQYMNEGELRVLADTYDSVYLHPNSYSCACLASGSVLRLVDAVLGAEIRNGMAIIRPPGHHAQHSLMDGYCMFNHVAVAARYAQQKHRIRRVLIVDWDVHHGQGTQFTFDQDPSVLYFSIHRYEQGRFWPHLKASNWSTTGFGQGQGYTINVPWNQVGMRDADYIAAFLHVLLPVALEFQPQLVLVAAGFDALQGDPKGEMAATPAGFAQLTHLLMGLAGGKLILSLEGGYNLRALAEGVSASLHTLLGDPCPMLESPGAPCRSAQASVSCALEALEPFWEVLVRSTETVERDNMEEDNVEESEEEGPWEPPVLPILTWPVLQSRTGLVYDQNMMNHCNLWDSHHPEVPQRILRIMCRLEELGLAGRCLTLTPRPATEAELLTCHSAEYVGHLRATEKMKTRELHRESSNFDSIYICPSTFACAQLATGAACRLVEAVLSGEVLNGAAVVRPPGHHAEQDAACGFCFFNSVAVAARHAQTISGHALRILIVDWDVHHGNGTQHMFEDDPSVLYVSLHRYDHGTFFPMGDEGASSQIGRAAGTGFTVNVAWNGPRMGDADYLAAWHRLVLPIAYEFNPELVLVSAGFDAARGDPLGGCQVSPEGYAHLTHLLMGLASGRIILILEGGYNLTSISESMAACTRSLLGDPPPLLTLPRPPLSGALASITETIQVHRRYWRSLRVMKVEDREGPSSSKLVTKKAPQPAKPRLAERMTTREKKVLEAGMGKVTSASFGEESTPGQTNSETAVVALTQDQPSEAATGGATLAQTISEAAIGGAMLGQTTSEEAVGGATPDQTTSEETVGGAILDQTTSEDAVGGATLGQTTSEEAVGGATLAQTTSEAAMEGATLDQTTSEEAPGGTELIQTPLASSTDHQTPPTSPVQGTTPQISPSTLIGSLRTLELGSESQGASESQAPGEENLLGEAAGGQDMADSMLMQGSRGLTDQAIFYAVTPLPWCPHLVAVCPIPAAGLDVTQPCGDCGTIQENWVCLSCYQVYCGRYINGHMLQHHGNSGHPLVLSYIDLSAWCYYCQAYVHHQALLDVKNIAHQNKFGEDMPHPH
Summary of the method: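 Purified recombinant human HDAC-2 or HDAC-6 at known enzyme concentration with tBOC(Ac)-Lys-AMC as substrate. IC50 is the mean of at least three experiments.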

Histone deacetylase 8 = target: T2, Histone deacetylase 8 (Homo sapiens, UniProt Q9BY41); assay: Inhibition of human recombinant HDAC8
T2 sequence (Q9BY41 whole entry): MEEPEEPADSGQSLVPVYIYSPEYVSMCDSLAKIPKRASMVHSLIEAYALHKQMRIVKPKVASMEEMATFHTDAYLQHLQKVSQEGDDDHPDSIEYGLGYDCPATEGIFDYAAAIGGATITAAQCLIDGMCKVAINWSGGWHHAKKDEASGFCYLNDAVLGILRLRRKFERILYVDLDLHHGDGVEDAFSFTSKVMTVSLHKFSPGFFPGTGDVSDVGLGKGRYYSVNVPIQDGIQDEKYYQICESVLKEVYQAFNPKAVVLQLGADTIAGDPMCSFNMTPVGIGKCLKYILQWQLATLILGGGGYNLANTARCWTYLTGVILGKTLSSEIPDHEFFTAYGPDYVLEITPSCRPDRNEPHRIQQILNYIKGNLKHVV

A549 = assay: Cytotoxicity against human A549 cells assessed as NADH level after 72 hrs by MTS cells; assay type: functional, cell-based; conditions: A549, 72 h
Summary of the method: (§1)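 Human A549 lung, HL60 leukemia and PC3 prostate cancer lines incubated with compound for 72 h. Viability read by MTS colorimetric assay from remaining NADH; EC50 calculated; mean of at least two experiments.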

PC-3 = assay: Cytotoxicity against human PC3 cells assessed as NADH level after 72 hrs by MTS cells; assay type: functional, cell-based; conditions: PC-3, 72 h; summary of the method: as §1
HL-60 = assay: Cytotoxicity against human HL60 cells assessed as NADH level after 72 hrs by MTS cells; assay type: functional, cell-based; conditions: HL-60, 72 h; summary of the method: as §1

SMILES	pIC50 [1]	pIC50 (Histone deacetylase 8)	pEC50 (A549)	pEC50 (PC-3)	pEC50 (HL-60)
CCN1CCC[C@@H](n2c(Cc3ccccc3)nc(C)c2-c2cccc(/C=C/C(=O)NO)c2)C1	6.30	7.00	–	–	–
CCN1CCC[C@@H](n2c(-c3cccc(/C=C/C(=O)NO)c3)nc3ccccc32)C1	7.10	6.92	6.70	7.30	7.52
O=C(/C=C/c1cccc(-c2nc3ccccc3n2CCCc2ccccc2)c1)NO	7.70	7.60	4.92	5.40	5.92
Cc1nc(-c2cccc(/C=C/C(=O)NO)c2)n(CCc2ccccc2)c1-c1ccccc1	7.10	7.60	6.00	6.30	6.52
O=C(/C=C/c1cccc(-c2nc3ccccc3n2CCN2CCCCC2)c1)NO	7.40	7.00	5.92	6.22	6.52
O=C(/C=C/c1cccc(-c2nc3ccccc3n2C2CCCNC2)c1)NO (racemic)	7.40	6.80	5.60	6.30	6.52
CCN1CCCC(n2c(-c3cccc(/C=C/C(=O)NO)c3)nc3ccccc32)C1 (racemic)	7.10	6.92	6.30	7.00	7.22
CN(C)CCn1c(-c2cccc(/C=C/C(=O)NO)c2)nc2ccccc21	7.10	6.80	5.10	5.60	6.00
O=C(/C=C/c1cccc(-c2nc3ccccc3n2-c2ccc(Cl)cc2)c1)NO	7.00	7.30	5.20	5.60	6.10
O=C(/C=C/c1cccc(-c2nc3ccccc3[nH]2)c1)NO	7.00	7.20	4.60	5.00	5.51
CCN(CC)CCn1c(-c2cccc(/C=C/C(=O)NO)c2)nc2ccccc21	7.10	7.20	5.40	5.92	6.10
CN1CCCC(n2c(-c3cccc(/C=C/C(=O)NO)c3)nc3ccccc32)C1 (racemic)	7.10	6.80	6.30	7.00	7.10
Cc1nc(-c2cccc(/C=C/C(=O)NO)c2)n(CCN2CCOCC2)c1-c1ccccc1	6.92	7.10	5.40	6.00	6.52
CCN1CCC[C@@H](n2c(-c3cccc(/C=C/C(=O)NO)c3)nc(Cc3ccccc3)c2C)C1	7.00	7.30	7.00	7.40	7.52
Cc1c(Cc2ccccc2)nc(-c2cccc(/C=C/C(=O)NO)c2)n1CCc1ccccc1	7.20	7.80	6.10	6.30	6.70
CCN1CCC[C@@H](n2c(-c3cccc(/C=C/C(=O)NO)c3)nc(C)c2-c2ccccc2)C1	7.10	7.30	6.52	7.10	7.40
Cc1nc(-c2cccc(/C=C/C(=O)NO)c2)n(CCN2CCOCC2)c1C	6.80	6.70	< 4.30	5.30	5.80
O=C(/C=C/c1cccc(-c2nc3ccccc3n2CCN2CCCC2)c1)NO	–	7.20	5.51	6.22	6.30
CCN1CCC[C@@H](n2c(C)nc(C)c2-c2cccc(/C=C/C(=O)NO)c2)C1	6.40	–	–	–	–
